CendR NRP1 mod: modulators of CendR peptide binding to NRP-1, primary screen, biochemical, fluorescence polarization, uHTS | 360,000 tested, 0.85% active | FAM-RPARPAR peptide binding to NRP-1 | inhibition, % at 25 µM | Neuropilin-1 (Homo sapiens), O14786;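 active = inhibition or corrected inhibition above about 18%, plus a signal ratio from 0.5 to 1.5, limit read from the data, passing the limit was not always enough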
Target sequence (O14786 whole entry, looked up): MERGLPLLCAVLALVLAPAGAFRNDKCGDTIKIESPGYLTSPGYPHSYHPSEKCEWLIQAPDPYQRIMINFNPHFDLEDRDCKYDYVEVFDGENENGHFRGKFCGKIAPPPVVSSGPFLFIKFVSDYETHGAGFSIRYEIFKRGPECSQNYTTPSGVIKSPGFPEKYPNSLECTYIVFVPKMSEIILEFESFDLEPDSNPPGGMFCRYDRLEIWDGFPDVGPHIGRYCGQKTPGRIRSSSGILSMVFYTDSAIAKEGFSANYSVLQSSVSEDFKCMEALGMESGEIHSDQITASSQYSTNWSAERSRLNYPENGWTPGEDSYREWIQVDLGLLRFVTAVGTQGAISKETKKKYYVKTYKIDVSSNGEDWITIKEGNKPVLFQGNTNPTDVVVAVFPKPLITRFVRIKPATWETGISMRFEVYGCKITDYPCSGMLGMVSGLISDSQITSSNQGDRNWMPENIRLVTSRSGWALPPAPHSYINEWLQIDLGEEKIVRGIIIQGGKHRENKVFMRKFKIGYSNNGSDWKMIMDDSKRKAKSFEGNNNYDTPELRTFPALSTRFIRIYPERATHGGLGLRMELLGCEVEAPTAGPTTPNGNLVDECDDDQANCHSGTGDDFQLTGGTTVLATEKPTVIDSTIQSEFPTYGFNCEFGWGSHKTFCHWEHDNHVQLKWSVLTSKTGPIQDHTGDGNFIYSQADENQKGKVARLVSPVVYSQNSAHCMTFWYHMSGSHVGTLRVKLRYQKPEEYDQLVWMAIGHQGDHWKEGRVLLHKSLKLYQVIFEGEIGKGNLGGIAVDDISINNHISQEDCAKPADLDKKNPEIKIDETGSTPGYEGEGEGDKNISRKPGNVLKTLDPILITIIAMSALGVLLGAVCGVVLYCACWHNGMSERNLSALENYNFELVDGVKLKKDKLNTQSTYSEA
CR mimetic SO: reduction of superoxide in aged yeast, primary screen, HTS; 330,000 tested, 0.18% active; AID 2690, 2010; superoxide response (% of plate mean), % at 10 µM; S. cerevisiae aged cells, superoxide DHE fluorescence; active compounds read low;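 active = superoxide response under a set limit, about three screen SD below normal, cut at about 65% in these data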;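 also: yeast aged for seven days with compound at 30 °C before DHE staining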
V-ATPase pHluor: regulators of yeast V-ATPase proton pumping, primary screen, pHLuorin cytosolic pH fluorescence | S. cerevisiae | response, % at 10 µM | 350,000 tested, 0.37% active | AID 504577, 2011; in the data active = response mostly above about 7.3%, no sharp cut-off; inactive = mostly below about 5.4%; also: actives read high
HIF activator: HIF pathway transcriptional activators, primary screen, cell-based, U2OS HRE-luciferase, luminescence. U2OS HRE-luciferase reporter; normalized: DMSO 0%, desferrioxamine 100%. activation, % at 7.5 µM (by protocol). 300,000 tested, 0.32% active. AID 1910, 2009;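 active = mean activation of at least 10% of the iron chelator positive control signal, with at least half of replicates also reaching 10%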
AI-2 QS mod: Vibrio harveyi AI-2 quorum sensing modulators, primary screen, JMH597 strain, luminescence/OD600 ratio; AID 2094, 2009; Vibrio harveyi JMH597 AI-2 luminescence/OD600 ratio, 9 h; active compounds read low; strain lacks LuxN and CqsS sensors; 0 = neutral-control median; 300,000 tested, 0.4% active; activity change, % at 7.5 µM; in the data active = activity change below about -75%, passing the limit was not always enough;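 also: luminescence divided by OD600 gain over 9 h not by final OD600 alone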
T cruzi inh: inhibitors of intracellular T. cruzi growth, primary screen, luminescence, NIH3T3 host cells. T. cruzi beta-gal in NIH3T3, 90 h. inhibition, % (concentration not given with the values). 300,000 tested, 1.4% active;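 active = mean inhibition across valid replicates above about 55%, limit read from the data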;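 also: signal also drops with host cell toxicity which is not excluded here; higher percent means less beta-gal luminescence so fewer parasites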
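Material: NIH/3T3 host cells with β-galactosidase reporter T. cruzi; Input: 5,000 host fibroblasts per well; Medium: DMEM, 2% fetal bovine serum; Compound: 50 nL DMSO compound solution per well; Schedule: 3 h host attachment, then at least 90 h co-culture; Detection: luminescent β-galactosidase signal after 60 min lysis.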
Numbers stand for hits; – = inactive; ? = inconclusive; · = not tested or not shown. Rows were chosen to be rich in hits. Some 3% of all compounds tested hit in one or more screens of this group.

SMILES | CendR NRP1 mod | CR mimetic SO | V-ATPase pHluor | HIF activator | AI-2 QS mod | T cruzi inh
COc1cc2c(c(OC)c1OC)-c1ccc(NC(=O)c3ccc(F)cc3)c(=O)cc1[C@@H](NC(C)=O)CC2 | – | – | – | – | – | –
COc1ccccc1/C=N/NC(=O)CN(C1=NS(=O)(=O)c2ccccc21)c1ccccc1 | 26 | – | – | – | – | –
O=S(=O)(c1ccc(Cl)cc1)N1CCN(C2CCN(Cc3ccccc3)CC2)CC1 | – | – | – | – | – | 61
O=C(N/N=C\c1ccc(OCC(=O)N2CCCC2)cc1)C(=O)Nc1ccccc1F | – | – | – | – | – | –
Cc1onc(-c2ccccc2)c1C(=O)O/N=C(\N)c1ccc([N+](=O)[O-])o1 | – | – | – | – | ? | –
C/C(=N\OCc1nc2ccccc2c(=O)n1/N=C/c1cc([N+](=O)[O-])ccc1O)c1ccccc1 | – | – | – | 10 | – | –
O=C(NCc1ccncc1)C(=O)N/N=C/c1ccc(OCc2ccccc2)cc1 | – | – | – | – | – | –
O=[N+]([O-])c1c(Nc2ccccc2O)ccc2nonc12 | 25 | – | – | – | – | –
Cc1ccc(C(=O)Nn2cnnc2)cc1[N+](=O)[O-] | 26 | – | – | – | – | –
Cc1cc(NC(=O)COC(=O)C2CC(=O)N(c3ccc(Cl)cc3)C2)no1 (stereo unspecified) | – | – | 16 | – | · | –
COCCOC(=O)c1c(C)n(C)c2ccc(OC(=O)c3cccs3)cc12 | – | – | – | – | – | –
CCOC(=O)c1cc(NC(=O)OC)c(C)nc1C | – | – | – | – | – | –
O=S(=O)(NCc1cccnc1)c1ccc(Cl)cc1 | – | – | – | – | – | –
Cc1cc(NC(=O)CCC(=O)N(Cc2ccco2)C2(C(=O)NC3CCCCC3)CCN(C)CC2)no1 | – | – | – | – | – | –
CCOC(=O)c1c(NC(=O)C2=C(C)NC(=S)NC2c2ccccc2C(F)(F)F)sc(C)c1C (stereo unspecified) | – | – | – | – | – | 62.4
Cc1ccc(S(=O)(=O)CC(=O)Nc2ncc([N+](=O)[O-])s2)cc1 | – | – | – | – | – | –
Cc1nn(-c2ccccc2)c(N2CCCC2)c1/C=N/NC(=O)c1cc(-c2cccnc2)nc2ccccc12 | – | – | – | – | – | 57.1
COc1ccc(C)cc1NC(=S)N1CC(C)OC(C)C1 (stereo unspecified) | – | – | 15 | – | – | –
COc1ccc(CC(=O)Nc2cc(Cl)ccc2O)cc1 | – | – | – | – | -94.1 | –
COc1ccc(N2CCN(C(CNS(=O)(=O)c3cc(F)ccc3F)c3cccnc3)CC2)cc1 (stereo unspecified) | – | – | – | – | – | 70
S=c1[nH]nc(-c2ccco2)n1/N=C/c1cccs1 | – | – | – | 58 | – | –
Cc1nc2cc(NC(=O)c3ccc([N+](=O)[O-])s3)ccc2s1 | – | – | – | – | ? | –
COc1cc(NC(=O)C/C(C)=N/NC(=O)c2ccccn2)c(OC)cc1Cl | 23.1 | – | – | – | – | –
CCOC(=O)c1ccccc1NC(=O)c1cccs1 | – | – | – | · | · | ·
c1ccc(OCc2nn3c(Cn4cnc5ccccc54)nnc3s2)cc1 | – | – | – | – | – | –
SMILES | CendR NRP1 mod | CR mimetic SO | V-ATPase pHluor | HIF activator | AI-2 QS mod | T cruzi inh
Oc1c(Br)cc(C2N=C(c3ccccc3)NO2)cc1Br (stereo unspecified) | – | – | – | – | – | –
COc1cc(CNCc2c[nH]c3ccccc23)cc(OC)c1 | – | – | – | – | – | 78.0
C=CCN1c2ccccc2[C@]23C[C@@H](C(=O)OC)N(C(C)=O)C2=NC(C(=O)OC)=C(C(=O)OC)[C@H]13 | – | – | – | – | – | –
CCOC(=O)/C(C#N)=C/c1c(N2CCN(Cc3ccc4c(c3)OCO4)CC2)nc2c(C)cccn2c1=O | – | – | – | – | – | –
Cc1cc2c(NC(=O)Nc3ccc(C(F)(F)F)cc3)cccc2nn1 | – | – | – | – | – | 69
O=C(O)c1cc(Nc2cc(Cl)c3nonc3c2[N+](=O)[O-])ccc1O | 25 | – | – | – | – | –
Cc1cc(C)c2nc(N(CCCN(C)C)C(=O)c3ccc4c(c3)OCCO4)sc2c1 | – | – | – | – | – | 57
CCCCOC(=O)Nc1nc2ccc([N+](=O)[O-])cc2s1 | – | – | – | – | – | –
COc1ccc(CN2CCC(n3nccc3NC(=O)C3CC3)CC2)cc1O | 23 | – | – | – | – | –
CCN(CC)S(=O)(=O)c1cccc(-c2nnc(SCCCC(=O)c3ccc(F)cc3)o2)c1 | – | – | – | – | – | 60
O=C(COC(=O)c1ccc(CN2CCCC2=O)cc1)Nc1ccc(F)cc1 | – | – | – | · | · | ·
O=C(O)c1ccccc1Nc1ccc2nonc2c1[N+](=O)[O-] | – | · | – | – | – | –
Cc1ccc(SCCNC(=S)Nc2cc(C)cc(C)c2)cc1 | – | – | – | – | – | –
Cc1ccsc1CN(C(=O)c1ccccc1)C1CCS(=O)(=O)C1 (stereo unspecified) | 22 | – | – | – | – | –
COc1ccc(-c2csc(NNC3=NCCCCC3)n2)cc1 | · | – | · | 205.3 | – | –
COC(=O)CNc1ccc2c(c1)OCO2 | 25 | – | – | – | – | –
COc1ccccc1OCC(=O)NNC(=O)C1CCN(c2ncnc3sc(C)c(C)c23)CC1 | – | – | – | · | · | ·
c1ccc(Nc2ccc3c4c(cccc24)CC3)cc1 | – | – | – | – | – | 64.5
CCC1=C(OC(=O)N(CC)CC)N2C(=O)OC(=NCC(=O)OC)[C@]2(C)[C@H]2C1=CC[C@H]1C(=O)N(CC(=O)OC)C(=O)[C@H]12 | 24.1 | – | – | – | – | –
COc1ccccc1CNC(=O)Cc1ccc(C)cc1 | 43 | – | – | – | – | –
COCCNC(=O)C1Cc2cc(S(=O)(=O)N3CCCC3)ccc2N1C(C)=O (stereo unspecified) | 24 | – | – | – | – | –
NC(=S)N/N=C/c1ccc(-c2ccc(Cl)c(Cl)c2)o1 | – | – | – | – | – | 60
CCOc1ccc(NC(=O)COc2ccccc2C(=O)NCc2ccccc2)cc1 | – | – | – | · | · | ·
Cc1cc(N/N=C/c2ccccc2O)nc(-c2ccccc2O)n1 | – | – | – | – | – | –
CCOC(=O)C1=C(C)NC2=C(C(=O)CCC2)C1c1cn(Cc2ccc(Cl)cc2Cl)nc1-c1ccccc1 (stereo unspecified) | 25 | – | – | – | – | –
